Screening data: PubChem BioAssay, several laboratories
FGF22 binding = shifts melting point of recombinant human FGF22; recombinant FGF22 thermal shift, SYPRO orange fluorescence; percent of sucrose octasulfate shift, DMSO zero; activity (Tm shift, normalised), % at 9.99 µM; Q9HCT0; 1.5% of 340,000 active;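 active means mean Tm shift, scaled 0 neutral to 100 positive control, at about 1.3% or above, every replicate too, limit read from the data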
SIRT5 inh = sirtuin-5 (human) deacylase inhibition. Purified SirT5, succinyl-peptide AMC, trypsin-coupled fluorescence. AID 652115. Q9NXA8. 1.1% of 330,000 active. inhibition, % at 15 µM; in the data active means inhibition above about 15%
CASP6 VEID inh = inhibitors of human caspase-6 | 0.53% of 350,000 active | inhibition, % at 12.5 µM | purified caspase-6, Z-VEID-R110 cleavage fluorescence | P55212;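 active means mean inhibition across replicates at least about 35%, with every replicate also reaching that limit, limit read from the data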
NSD2 HMT inh = NSD2 (human) methyltransferase inhibition | NSD2 peptide methylation, AlphaScreen, 120 min | inhibition, % at 12.5 µM | 0.54% of 310,000 active | AID 743445; in the data active means inhibition above about 50%
Target sequence (O96028 whole entry, looked up): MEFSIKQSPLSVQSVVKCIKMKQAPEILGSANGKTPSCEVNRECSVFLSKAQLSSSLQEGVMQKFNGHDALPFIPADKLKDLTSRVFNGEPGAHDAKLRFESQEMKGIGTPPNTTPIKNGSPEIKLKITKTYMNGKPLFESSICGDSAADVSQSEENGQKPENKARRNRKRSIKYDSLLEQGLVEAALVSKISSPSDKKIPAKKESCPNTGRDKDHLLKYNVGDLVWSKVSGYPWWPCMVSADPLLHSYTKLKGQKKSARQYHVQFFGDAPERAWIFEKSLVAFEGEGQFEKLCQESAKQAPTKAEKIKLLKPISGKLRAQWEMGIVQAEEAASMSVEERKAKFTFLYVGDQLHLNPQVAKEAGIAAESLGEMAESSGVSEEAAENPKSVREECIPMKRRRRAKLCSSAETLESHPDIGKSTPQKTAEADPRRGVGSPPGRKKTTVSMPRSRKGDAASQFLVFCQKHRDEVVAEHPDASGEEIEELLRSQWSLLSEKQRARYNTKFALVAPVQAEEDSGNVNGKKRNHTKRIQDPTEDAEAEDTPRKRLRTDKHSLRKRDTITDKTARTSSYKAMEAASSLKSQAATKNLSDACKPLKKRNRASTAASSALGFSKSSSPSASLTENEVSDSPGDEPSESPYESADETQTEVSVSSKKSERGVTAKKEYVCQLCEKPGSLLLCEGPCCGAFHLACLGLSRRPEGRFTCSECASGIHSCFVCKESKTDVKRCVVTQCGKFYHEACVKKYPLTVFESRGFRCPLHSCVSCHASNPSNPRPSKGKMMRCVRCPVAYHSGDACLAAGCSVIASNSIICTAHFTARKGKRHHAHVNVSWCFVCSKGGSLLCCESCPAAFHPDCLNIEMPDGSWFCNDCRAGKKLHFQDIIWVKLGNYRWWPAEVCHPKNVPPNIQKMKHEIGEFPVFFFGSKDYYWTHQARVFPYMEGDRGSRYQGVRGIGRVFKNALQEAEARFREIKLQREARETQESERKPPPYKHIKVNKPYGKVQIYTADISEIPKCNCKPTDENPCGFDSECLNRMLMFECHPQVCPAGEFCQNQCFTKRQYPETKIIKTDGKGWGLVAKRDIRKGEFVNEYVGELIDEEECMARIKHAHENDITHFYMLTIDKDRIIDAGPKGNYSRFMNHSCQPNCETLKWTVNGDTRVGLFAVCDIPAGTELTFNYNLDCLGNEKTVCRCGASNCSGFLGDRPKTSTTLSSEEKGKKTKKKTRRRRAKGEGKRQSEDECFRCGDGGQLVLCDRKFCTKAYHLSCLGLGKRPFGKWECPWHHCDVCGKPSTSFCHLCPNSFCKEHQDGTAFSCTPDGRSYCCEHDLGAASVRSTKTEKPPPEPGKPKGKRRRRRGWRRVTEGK
UCH37 inh = human UCH37 deubiquitinating enzyme inhibition; inhibition, % (no concentration beside the values); 0.33% of 330,000 active; Q9Y5K5; purified proteasome/UCH37, Ub-AMC cleavage fluorescence; AID 588478;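 active means mean inhibition over replicate wells above about 20%, limit read from the data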
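Schedule: 30 min plus 25 min, room temperature / Material: human UCH37 within purified proteasomes / Technique: AMC fluorescence intensity at 355/460 nm / Buffer or medium: pH 7.4 Tris-HCl (50 mM) with ovalbumin, ATP-MgCl2, DTT / Controls: wells without proteasome as full block, compound-free enzyme plus substrate as uninhibited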
Of the large screens only hits and unclear results are named; the others gave an inactive call. In the library only some 2.6% were active in any assay of this set; here they are far more common.

O=C(c1ccc2c3c(cccc13)CC2)C1CCCN(Cc2ccncc2)C1 (stereo not drawn)	none
Cc1[nH]c2ccccc2c1N=Nc1ccccc1F	FGF22 binding 44
O=C(CNC(=O)Cc1ccccc1)NCC(=O)N1CCCCC1	none
Cc1noc(C)c1S(=O)(=O)Nc1ccc2c(c1)C(=O)N([C@@H](C)CO)C[C@@H](C)[C@@H](CN(C)Cc1ccc(C(F)(F)F)cc1)OCCCC[C@@H](C)O2	SIRT5 inh 27 (no result: NSD2 HMT inh, UCH37 inh)
COC(=O)c1ccc(CNCC(=O)Nc2ccc(C(=O)OC)cc2)cc1	FGF22 binding 43
Cc1ccc(CN2CCN(Cc3ccncc3)CC2CCO)o1 (stereo not drawn)	none
O=C(c1cccc(F)c1)N1CCCCN2[C@H](C1)[C@H](c1ccc(C#CC3(O)CCCC3)cc1)[C@@H]2CO	none (no result: NSD2 HMT inh, UCH37 inh)
O=C(NN=Cc1ccoc1)c1cc(Br)ccc1O	none (no result: FGF22 binding, SIRT5 inh, CASP6 VEID inh, NSD2 HMT inh)
COc1cc([N+](=O)[O-])ccc1NC(=O)NCc1ccco1	FGF22 binding 44
COc1cccc(N(CC(=O)NCC2CCCO2)C(=O)CNS(=O)(=O)c2ccccc2)c1 (stereo not drawn)	FGF22 binding 44
C[C@H]1CN([C@@H](C)CO)C(=O)c2cccc(NC(=O)Nc3ccc4c(c3)OCO4)c2O[C@@H]1CN(C)S(=O)(=O)c1cn(C)cn1	none (no result: NSD2 HMT inh, UCH37 inh)
Cc1c(NC(=O)COC(=O)C2(c3ccc(F)cc3)CCCC2)c(=O)n(-c2ccccc2)n1C	FGF22 binding 43
O=C(C1CCOCC1)N1CC(=O)N2[C@H](CO)[C@H](c3ccc(C#CC4CC4)cc3)[C@@H]2C1	none (no result: FGF22 binding, NSD2 HMT inh, UCH37 inh)
CO[C@@H]1CN(C)C(=O)c2cc(NC(=O)Nc3cccc(F)c3)ccc2OC[C@H](C)N(C(=O)Nc2c(C)noc2C)C[C@H]1C	none (no result: NSD2 HMT inh, UCH37 inh)
Cc1cccc(OCC(=O)NNC(=O)C2CCCCC2C(=O)O)c1 (stereo not drawn)	SIRT5 inh 37
COc1ccc2c(C)cc(SCC(=O)Nc3nsc(-c4ccc(C)cc4)n3)nc2c1	CASP6 VEID inh 49 (no result: SIRT5 inh, NSD2 HMT inh)
CCCNC(=O)[C@H]1[C@H](CO)[C@H]2Cn3c(ccc(-c4ccc(F)cc4)c3=O)[C@H]2N1CC1CC1	SIRT5 inh 16 (no result: NSD2 HMT inh, UCH37 inh)
COc1cc(N2CCCC2)ccc1C=O	FGF22 binding 44
CCOC(=O)c1c(O)c(Cl)c(C)[nH]c1=O	FGF22 binding 43
C[C@@H]1CN([C@@H](C)CO)C(=O)c2cc(NC(=O)Nc3ccc(F)cc3)ccc2O[C@@H](C)CCCCO[C@@H]1CN(C)Cc1ccc(C(=O)O)cc1	none (no result: FGF22 binding, NSD2 HMT inh, UCH37 inh)
COc1ccccc1NCC(=O)Nc1cc(S(=O)(=O)N2CCOCC2)ccc1N1CCOCC1	none
O=C(O)c1c2c(nc3ccc(S(=O)(=O)N4CCC(C(=O)NC5CCCCCC5)CC4)cc13)CCCC2	CASP6 VEID inh 43.1 (no result: FGF22 binding)
CCCS(=O)(=O)NC(=O)C1(C)CCN(C(=O)c2c(F)cccc2F)C1 (stereo not drawn)	none (no result: SIRT5 inh, UCH37 inh)
CCCS(=O)(=O)NC(=O)C1(C)CCN(C(=O)c2cccs2)C1 (stereo not drawn)	SIRT5 inh 20 (no result: UCH37 inh)
C[C@H](NC(=O)N(C)C[C@H]1OCc2ccccc2-c2ccccc2C(=O)N([C@H](C)CO)C[C@H]1C)c1ccccc1	none (no result: NSD2 HMT inh, UCH37 inh)
C[C@@H]1CN([C@H](C)CO)S(=O)(=O)c2ccc(/C=C/c3ccccc3)cc2O[C@H]1CN(C)C(=O)NC1CCCC1	SIRT5 inh 15 (no result: NSD2 HMT inh, UCH37 inh)
COc1ccc(CN(C)CC(=O)Nc2c(C)cccc2C)c(OC)c1	FGF22 binding 43
C=CCn1c(CCSCc2ccccc2)n[nH]c1=S	none
COc1ccccc1C(O)(C(=O)NNc1ccccc1C)c1ccccc1OC	FGF22 binding 43
CCOC(=O)C1=C(C)N=c2s/c(=C/c3cccc([N+](=O)[O-])c3O)c(=O)n2C1c1cc(OC)c(OC)c(OC)c1 (stereo not drawn)	none (no result: UCH37 inh)
CC[C@@]1(C(=O)OC)N[C@H](CN(C)C(=O)c2ccccc2)[C@@H]2C(=O)N(C)C(=O)[C@@H]21	FGF22 binding 43 (no result: SIRT5 inh, NSD2 HMT inh)
C[C@H](CO)N1C[C@H](C)[C@@H](CN(C)CC2CCCCC2)Oc2ccc(NC(=O)CCCN(C)C)cc2C1=O	none (no result: CASP6 VEID inh, NSD2 HMT inh, UCH37 inh)
COc1ccc(C=NNC(=O)C(=O)N2CCCC2)cc1OC	none (no result: FGF22 binding, SIRT5 inh, CASP6 VEID inh, NSD2 HMT inh)
CC1=CC(=O)c2ccccc2C1=O	none (no result: NSD2 HMT inh)
CCCc1cn(CC[C@@H]2CC[C@@H](NC(=O)Nc3ccccc3F)[C@H](CO)O2)nn1	none (no result: NSD2 HMT inh, UCH37 inh)
COc1ccc(S(=O)(=O)Nc2ccc3c(c2)C(=O)N([C@H](C)CO)C[C@@H](C)[C@@H](CN(C)Cc2ccc(Cl)c(Cl)c2)O3)cc1	SIRT5 inh 19 (no result: NSD2 HMT inh, UCH37 inh)
Cc1cccc(-n2nc(CC#N)c(C#N)c2N)c1	FGF22 binding 44
C[C@@H]1CCCCO[C@H](CN(C)Cc2ccccc2)[C@H](C)CN([C@H](C)CO)C(=O)c2cc(NC(=O)CCC(F)(F)F)ccc2O1	SIRT5 inh 19 (no result: NSD2 HMT inh, UCH37 inh)
O=C(NCC1CCCCC1)c1cccnc1	none
CCCNC(=O)N1CCC2(CC1)CN(C(=O)Nc1ccc(F)cc1)[C@@H](CO)c1[nH]c3cc(OC)ccc3c12	none (no result: NSD2 HMT inh, UCH37 inh)
O=C(O)Cn1c2c(c3ccccc31)CSc1ccc(Cl)cc1-2	FGF22 binding 1.9 (no result: NSD2 HMT inh)
O=C(Cc1ccccc1)N1CC[C@@H]2[C@@H](CO)Nc3ccc(-c4ccc(F)cc4)cc3[C@@H]21	none (no result: SIRT5 inh, CASP6 VEID inh, NSD2 HMT inh, UCH37 inh)
CC(Nc1cccc2ccccc12)C(=O)N/N=C/c1ccc([N+](=O)[O-])cc1 (stereo not drawn)	none (no result: FGF22 binding, SIRT5 inh, CASP6 VEID inh, UCH37 inh)
COc1ccc(CC(=O)NC(C)c2nnc(SCC(=O)Nc3cc(C)ccc3OC)n2C)cc1 (stereo not drawn)	FGF22 binding 1.6
Cc1ccccc1S(=O)(=O)Cc1ccc(C(=O)NCCc2ccccc2)o1	none
COc1ccc(CCNC(=O)CN(c2cccc([N+](=O)[O-])c2)S(C)(=O)=O)cc1	none
Cc1cccc(/C=C2/Sc3ccc(C(=O)NCCN4CCCC4)cc3NC2=O)c1	none
Cc1nn(CC(N)=O)c(=O)c2ccccc12	none (no result: FGF22 binding, SIRT5 inh, CASP6 VEID inh)
CCOc1cccc(C(=O)NC(=S)Nc2ccc(Cl)cc2C(=O)O)c1	FGF22 binding 43
CC(=O)COc1ncnc2c(Cl)cc(Cl)cc12	none
CCCC(=O)Nc1cc(C(=O)O)ccc1Sc1ccc(C)cc1	FGF22 binding 43
COc1ccc(NC(=O)N(C)C[C@H]2Oc3cc(C#CCC(C)C)ccc3S(=O)(=O)N([C@H](C)CO)C[C@@H]2C)cc1	SIRT5 inh 26 (no result: NSD2 HMT inh, UCH37 inh)
COc1ccc(CC(=O)NC(C)c2nnc(SCCOc3ccc(OC)cc3)n2C)cc1 (stereo not drawn)	SIRT5 inh 29.3 (no result: FGF22 binding)
Fc1ccc(-c2nnc3n2CCCCC3)cc1	SIRT5 inh 17
COc1ccc(/C=C/C2=CCN(Cc3ccc(OC)cc3)CC2)cc1	FGF22 binding 43.2
O=C(O)Cn1c2ccccc2c2ccccc21	none
C[C@H]1CN([C@@H](C)CO)C(=O)c2cc(NC(=O)CCCCCC(=O)Nc3ccccc3N)ccc2O[C@@H]1CN(C)C	none (no result: NSD2 HMT inh, UCH37 inh)
COc1cc(/C=C(\C(=O)O)c2ccc(S(=O)(=O)N3CCCC3)s2)cc(OC)c1	CASP6 VEID inh 41
